In ChEMBL document CHEMBL1148398, “Design, synthesis, and biological evaluation of thio-containing compounds with serum HDL-cholesterol-elevating properties” (2004):

Key:
Assay type in all cases: functional
Cricetinae gen. sp. [1] = test: Percent change in total plasma cholesterol following oral administration of compound in hypercholesterolemic hamsters at 100 mg/kg/day for 14 days
How it was run: (§1)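 Male Syrian Golden hamsters pre-fed chow plus 0.25% cholesterol for 2 weeks and kept on it. Dosed 100 mg/kg/day by oral gavage in 2% Tween 80/saline for 14 days. Serum total cholesterol and glycerol-blanked triglycerides read enzymatically; lipoproteins separated by FPLC with cholesterol measured in each fraction. % change versus vehicle controls; six per group, p < 0.05.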

Cricetinae gen. sp. [2] = test: Percent change in triglycerides following oral administration of compound in hypercholesterolemic hamsters at 100 mg/kg/day for 14 days; how it was run: as §1
Cricetinae gen. sp. [3] = test: Percent change in very low-density lipoprotein cholesterol following oral administration of compound in hypercholesterolemic hamsters at 100 mg/kg/day for 14 days; how it was run: as §1
Cricetinae gen. sp. [4] = test: Percent change in high-density lipoprotein cholesterol following oral administration of compound in hypercholesterolemic hamsters at 100 mg/kg/day for 14 days; how it was run: as §1
Cricetinae gen. sp. [5] = test: Percent change in low-density lipoprotein cholesterol following oral administration of compound in hypercholesterolemic hamsters at 100 mg/kg/day for 14 days; how it was run: as §1
Rattus norvegicus [6] = test: Percent change in total plasma cholesterol following oral administration of compound in normal chow-fed rats at 100 mg/kg/day for 4 days
How it was run: (§2)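 Chow-fed male Sprague–Dawley CD rats, 60–80 g, gavaged 100 mg/kg/day for 4 days in 1.3% Tween 80/0.25% CMC. Fasted overnight, bled 24 h after the last dose. Total cholesterol and glycerol-blanked triglycerides read enzymatically; lipoproteins by FPLC with cholesterol per fraction. % change versus control; six per group, p < 0.05.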

Rattus norvegicus [7] = test: Percent change in total plasma cholesterol in hypercholesterolemic rats dosed at 100 mg/kg/day for 8 days
Rattus norvegicus [8] = test: Percent change in high-density lipoprotein cholesterol following oral administration of compound in normal chow-fed rats at 100 mg/kg/day for 4 days; how it was run: as §2
Rattus norvegicus [9] = test: Percent change in high-density lipoprotein cholesterol in hypercholesterolemic rats dosed at 100 mg/kg/day for 8 days
Rattus norvegicus [10] = test: Percent change in low-density lipoprotein cholesterol following oral administration of compound in normal chow-fed rats at 100 mg/kg/day for 4 days; how it was run: as §2
Rattus norvegicus [11] = test: Percent change in triglycerides in hypercholesterolemic rats at a dose of 100 mg/kg/day for 8 days
Rattus norvegicus [12] = test: Percent change in very low-density lipoprotein cholesterol following oral administration of compound in normal chow-fed rats at 100 mg/kg/day for 4 days; how it was run: as §2
Rattus norvegicus [13] = test: Percent change in triglycerides following oral administration of compound in normal chow-fed rats at 100 mg/kg/day for 4 days; how it was run: as §2

COc1ccc(Cl)cc1N1C(=O)CON(C)C1=S
Change (Cricetinae gen. sp. [1]): -7.9%
Change (Cricetinae gen. sp. [2]): -26.5%
Change (Cricetinae gen. sp. [3]): -32.6%
Change (Cricetinae gen. sp. [4]): 23.5%
Change (Cricetinae gen. sp. [5]): -20.2%
Change (Rattus norvegicus [6]): 67.7%
Change (Rattus norvegicus [7]): 44%
Change (Rattus norvegicus [8]): 71.3%
Change (Rattus norvegicus [9]): 78%
Change (Rattus norvegicus [10]): 8.6%
Change (Rattus norvegicus [11]): 7%
Change (Rattus norvegicus [12]): 25%
Change (Rattus norvegicus [13]): -7.4%

CCN1CCC(=O)N(c2ccc(Cl)cc2C)C1=S
Change (Cricetinae gen. sp. [1]): 2%
Change (Cricetinae gen. sp. [2]): -30.7%
Change (Cricetinae gen. sp. [3]): 6.3%
Change (Cricetinae gen. sp. [4]): 47.8%
Change (Cricetinae gen. sp. [5]): -26.8%
Change (Rattus norvegicus [6]): 80.7%
Change (Rattus norvegicus [7]): 40%
Change (Rattus norvegicus [8]): 75.5%
Change (Rattus norvegicus [9]): 126%
Change (Rattus norvegicus [10]): 38.9%
Change (Rattus norvegicus [11]): -16%
Change (Rattus norvegicus [12]): -15%
Change (Rattus norvegicus [13]): -53.1%

Cc1ccc(C)c(N2C(=O)CON(C)C2=S)c1
Change (Cricetinae gen. sp. [1]): -13.8%
Change (Cricetinae gen. sp. [2]): -23.8%
Change (Cricetinae gen. sp. [3]): -25.5%
Change (Cricetinae gen. sp. [4]): 48.3%
Change (Cricetinae gen. sp. [5]): -40.1%
Change (Rattus norvegicus [6]): 75.2%
Change (Rattus norvegicus [7]): 28%
Change (Rattus norvegicus [8]): 87.2%
Change (Rattus norvegicus [9]): 72%
Change (Rattus norvegicus [10]): 9.1%
Change (Rattus norvegicus [11]): 26%
Change (Rattus norvegicus [12]): 61.5%
Change (Rattus norvegicus [13]): -31.6%

CCN1CCC(=O)N(c2c(C)cccc2Cl)C1=S
Change (Rattus norvegicus [6]): 45.4%
Change (Rattus norvegicus [7]): 23%
Change (Rattus norvegicus [8]): 45.5%
Change (Rattus norvegicus [9]): 199%
Change (Rattus norvegicus [10]): -1.1%
Change (Rattus norvegicus [11]): -16%
Change (Rattus norvegicus [12]): -5.3%
Change (Rattus norvegicus [13]): -35.7%

Cc1cccc(Cl)c1N1C(=O)CON(C)C1=S
Change (Cricetinae gen. sp. [1]): -21.4%
Change (Cricetinae gen. sp. [2]): 38.6%
Change (Cricetinae gen. sp. [3]): 5.2%
Change (Cricetinae gen. sp. [4]): -28.1%
Change (Cricetinae gen. sp. [5]): -22.4%
Change (Rattus norvegicus [6]): 40.4%
Change (Rattus norvegicus [7]): -2.7%
Change (Rattus norvegicus [8]): 52.8%
Change (Rattus norvegicus [9]): 100%
Change (Rattus norvegicus [10]): 11.7%
Change (Rattus norvegicus [11]): -30%
Change (Rattus norvegicus [12]): 80.8%
Change (Rattus norvegicus [13]): -61.5%

CCN1CC(=O)N(c2c(C)cccc2C)C1=S
Change (Rattus norvegicus [6]): 106.7%
Change (Rattus norvegicus [7]): -28%
Change (Rattus norvegicus [8]): 93.6%
Change (Rattus norvegicus [9]): 181%
Change (Rattus norvegicus [10]): 43.8%
Change (Rattus norvegicus [11]): -23%
Change (Rattus norvegicus [12]): 13%
Change (Rattus norvegicus [13]): -12.8%

Cc1cc(Cl)ccc1N1C(=O)CON(C)C1=S
Change (Rattus norvegicus [6]): 51.4%
Change (Rattus norvegicus [7]): 4%
Change (Rattus norvegicus [8]): 53.4%
Change (Rattus norvegicus [9]): 221%
Change (Rattus norvegicus [10]): 20.8%
Change (Rattus norvegicus [11]): -38%
Change (Rattus norvegicus [12]): 114.7%
Change (Rattus norvegicus [13]): -4.3%

Cc1cccc(C)c1N1C(=O)CN(C(C)C)C1=S
Change (Cricetinae gen. sp. [1]): -3.1%
Change (Cricetinae gen. sp. [2]): -7.3%
Change (Cricetinae gen. sp. [3]): 8.9%
Change (Cricetinae gen. sp. [4]): 1.7%
Change (Cricetinae gen. sp. [5]): 17.2%
Change (Rattus norvegicus [6]): 56.1%
Change (Rattus norvegicus [7]): -25%
Change (Rattus norvegicus [8]): 71.2%
Change (Rattus norvegicus [9]): 146%
Change (Rattus norvegicus [10]): -5.8%
Change (Rattus norvegicus [11]): -43%
Change (Rattus norvegicus [12]): -10.5%
Change (Rattus norvegicus [13]): -42.9%

CCN1CC(=O)N(c2ccccc2C)C1=S
Change (Rattus norvegicus [6]): 52.1%
Change (Rattus norvegicus [7]): 76.5%
Change (Rattus norvegicus [8]): 54.3%
Change (Rattus norvegicus [9]): 164%
Change (Rattus norvegicus [10]): 18.7%
Change (Rattus norvegicus [11]): 38%
Change (Rattus norvegicus [12]): 0%
Change (Rattus norvegicus [13]): -25%

CCN1CC(=O)N(c2cc(C)ccc2C)C1=S
Change (Rattus norvegicus [6]): 26.4%
Change (Rattus norvegicus [7]): 49%
Change (Rattus norvegicus [8]): 31.9%
Change (Rattus norvegicus [9]): 124%
Change (Rattus norvegicus [10]): -8.3%
Change (Rattus norvegicus [11]): -6%
Change (Rattus norvegicus [12]): 31.3%
Change (Rattus norvegicus [13]): -2.5%

CON1CC(=O)N(c2cc(Cl)ccc2C)C1=S
Change (Rattus norvegicus [6]): 134.4%
Change (Rattus norvegicus [7]): 41%
Change (Rattus norvegicus [8]): 102.4%
Change (Rattus norvegicus [9]): 160%
Change (Rattus norvegicus [10]): 87.5%
Change (Rattus norvegicus [11]): -62%
Change (Rattus norvegicus [12]): 249.5%
Change (Rattus norvegicus [13]): -10.8%

CCN1C(=S)N(c2cc(Cl)ccc2C)C(=O)C1OC (stereo unspecified)
Change (Cricetinae gen. sp. [1]): 3.8%
Change (Cricetinae gen. sp. [2]): -36.4%
Change (Cricetinae gen. sp. [3]): -35.8%
Change (Cricetinae gen. sp. [4]): 57.4%
Change (Cricetinae gen. sp. [5]): -19%
Change (Rattus norvegicus [6]): 102.3%
Change (Rattus norvegicus [7]): 6%
Change (Rattus norvegicus [8]): 91.6%
Change (Rattus norvegicus [9]): 140%
Change (Rattus norvegicus [10]): 11.9%
Change (Rattus norvegicus [11]): -33%
Change (Rattus norvegicus [12]): 83.6%
Change (Rattus norvegicus [13]): -10.6%

CCN1CC(=O)N(c2cccc(Cl)c2Cl)C1=S
Change (Cricetinae gen. sp. [1]): -8%
Change (Cricetinae gen. sp. [2]): -12.3%
Change (Cricetinae gen. sp. [3]): -5.9%
Change (Cricetinae gen. sp. [4]): 0%
Change (Cricetinae gen. sp. [5]): -8.1%
Change (Rattus norvegicus [6]): 89.6%
Change (Rattus norvegicus [7]): 11%
Change (Rattus norvegicus [8]): 85.3%
Change (Rattus norvegicus [9]): 98%
Change (Rattus norvegicus [10]): 20.4%
Change (Rattus norvegicus [11]): -23%
Change (Rattus norvegicus [12]): 57.9%
Change (Rattus norvegicus [13]): 18.3%

CCN1CC(=O)N(c2ccc(OC(F)(F)F)cc2)C1=S
Change (Rattus norvegicus [6]): 197.6%
Change (Rattus norvegicus [7]): -1%
Change (Rattus norvegicus [8]): 71.4%
Change (Rattus norvegicus [9]): 265%
Change (Rattus norvegicus [10]): 127.5%
Change (Rattus norvegicus [11]): -72%
Change (Rattus norvegicus [12]): 543.5%
Change (Rattus norvegicus [13]): 2.8%

CCN1CCC(=O)N(c2ccccc2F)C1=S
Change (Rattus norvegicus [6]): 48.7%
Change (Rattus norvegicus [7]): 21%
Change (Rattus norvegicus [8]): 55.3%
Change (Rattus norvegicus [9]): 72%
Change (Rattus norvegicus [10]): -4%
Change (Rattus norvegicus [11]): -26%
Change (Rattus norvegicus [12]): 20.1%
Change (Rattus norvegicus [13]): -4%

CN1CC(=O)N(c2ccc3c(c2)CCC3)C1=S
Change (Rattus norvegicus [6]): 26%
Change (Rattus norvegicus [7]): -3%
Change (Rattus norvegicus [8]): 46%
Change (Rattus norvegicus [9]): 112%
Change (Rattus norvegicus [10]): -40.3%
Change (Rattus norvegicus [11]): -26%
Change (Rattus norvegicus [12]): 26.3%
Change (Rattus norvegicus [13]): -0.9%

Cc1ccc(Cl)cc1N1C(=O)CON(C)C1=S
Change (Rattus norvegicus [6]): 85.7%
Change (Rattus norvegicus [7]): 5.7%
Change (Rattus norvegicus [8]): 83.5%
Change (Rattus norvegicus [9]): 236%
Change (Rattus norvegicus [10]): 29.9%
Change (Rattus norvegicus [11]): -10%
Change (Rattus norvegicus [12]): 23.1%
Change (Rattus norvegicus [13]): -26.2%

Cc1ccc(Cl)cc1N1C(=O)C(C)N(C)C1=S (stereo unspecified)
Change (Rattus norvegicus [6]): 276.5%
Change (Rattus norvegicus [7]): -8%
Change (Rattus norvegicus [8]): 67.9%
Change (Rattus norvegicus [9]): 220%
Change (Rattus norvegicus [10]): 800%
Change (Rattus norvegicus [11]): -58%
Change (Rattus norvegicus [12]): 134.7%
Change (Rattus norvegicus [13]): 207.2%

CCN1CCC(=O)N(c2c(C)cccc2C)C1=S
Change (Cricetinae gen. sp. [1]): -3%
Change (Cricetinae gen. sp. [2]): 8.6%
Change (Cricetinae gen. sp. [3]): 22.7%
Change (Cricetinae gen. sp. [4]): 0.7%
Change (Cricetinae gen. sp. [5]): 24%
Change (Rattus norvegicus [6]): 70.4%
Change (Rattus norvegicus [7]): 11%
Change (Rattus norvegicus [8]): 97.4%
Change (Rattus norvegicus [9]): 184%
Change (Rattus norvegicus [10]): 0%
Change (Rattus norvegicus [11]): -12%
Change (Rattus norvegicus [12]): -5.2%
Change (Rattus norvegicus [13]): -11.4%

CN1CC(=O)N(c2c(Cl)cccc2Cl)C1=S
Change (Rattus norvegicus [6]): 83.9%
Change (Rattus norvegicus [7]): 4.6%
Change (Rattus norvegicus [8]): 109.3%
Change (Rattus norvegicus [9]): 92%
Change (Rattus norvegicus [10]): 39.6%
Change (Rattus norvegicus [11]): -43%
Change (Rattus norvegicus [12]): -3.3%
Change (Rattus norvegicus [13]): -33.3%

CCN1CCC(=O)N(c2ccccc2C(C)C)C1=S
Change (Rattus norvegicus [6]): 59.2%
Change (Rattus norvegicus [7]): 44%
Change (Rattus norvegicus [8]): 67.8%
Change (Rattus norvegicus [9]): 108%
Change (Rattus norvegicus [10]): 9.8%
Change (Rattus norvegicus [11]): -31%
Change (Rattus norvegicus [12]): 35.2%
Change (Rattus norvegicus [13]): -12.4%

CCc1cccc(C(C)C)c1N1C(=O)CN(CC)C1=S
Change (Rattus norvegicus [6]): 30.9%
Change (Rattus norvegicus [7]): -62%
Change (Rattus norvegicus [8]): 48.7%
Change (Rattus norvegicus [9]): 54%
Change (Rattus norvegicus [10]): -22.3%
Change (Rattus norvegicus [11]): 5%
Change (Rattus norvegicus [12]): -50%
Change (Rattus norvegicus [13]): -12.2%
